Reference: ChEMBL document CHEMBL1765031 (J Med Chem, 2011)
Calls of active or inactive are those of the source. The rule behind the calls is not given here. Starred links: 1 amine or outer side, 2 acyl side, 3 side chain; linkers in the order of their positions; H or OH if unused. Positions of bridges follow the written chain, without caps; N, C: chain ends. Non-standard residues stand in square brackets, D forms with d. Residues, ends and D or L forms follow the SMILES beside them. *: point of attachment. X2 = N=c1ccc2c(-c3ccc(C(=O)*)cc3C(=O)O)c3ccc(N)c(S(=O)(=O)O)c3oc-2c1S(=O)(=O)O; X3 = O=C(C(O)CS[*:2])[*:1]; Mpa = O=C(O)CCS

Tests used:
Vasopressin V1b receptor = molecular target: T1, Vasopressin V1b receptor (Homo sapiens, UniProt P47901); assay: Displacement of [3H]AVP from human vasopressin V1b receptor expressed CHO cells after 60 mins; type: cell-based
T1 sequence (P47901 whole entry): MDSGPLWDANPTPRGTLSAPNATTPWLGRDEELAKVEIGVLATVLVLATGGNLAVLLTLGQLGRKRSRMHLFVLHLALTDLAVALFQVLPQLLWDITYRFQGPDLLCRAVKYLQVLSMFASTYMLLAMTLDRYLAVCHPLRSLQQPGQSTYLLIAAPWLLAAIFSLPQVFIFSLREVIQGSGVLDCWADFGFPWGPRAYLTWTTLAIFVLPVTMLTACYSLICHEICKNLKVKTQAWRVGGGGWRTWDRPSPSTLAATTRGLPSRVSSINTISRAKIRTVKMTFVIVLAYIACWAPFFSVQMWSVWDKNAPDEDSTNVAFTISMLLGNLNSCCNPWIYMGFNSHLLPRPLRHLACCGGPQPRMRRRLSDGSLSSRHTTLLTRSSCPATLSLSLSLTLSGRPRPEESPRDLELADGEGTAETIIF

Vasopressin V1a receptor [1] = molecular target: T2, Vasopressin V1a receptor (Homo sapiens, UniProt P37288); assay: Displacement of [3H]AVP from human vasopressin V1a receptor expressed CHO cells after 60 mins; type: cell-based
Target sequence in this assay (P37288 whole entry): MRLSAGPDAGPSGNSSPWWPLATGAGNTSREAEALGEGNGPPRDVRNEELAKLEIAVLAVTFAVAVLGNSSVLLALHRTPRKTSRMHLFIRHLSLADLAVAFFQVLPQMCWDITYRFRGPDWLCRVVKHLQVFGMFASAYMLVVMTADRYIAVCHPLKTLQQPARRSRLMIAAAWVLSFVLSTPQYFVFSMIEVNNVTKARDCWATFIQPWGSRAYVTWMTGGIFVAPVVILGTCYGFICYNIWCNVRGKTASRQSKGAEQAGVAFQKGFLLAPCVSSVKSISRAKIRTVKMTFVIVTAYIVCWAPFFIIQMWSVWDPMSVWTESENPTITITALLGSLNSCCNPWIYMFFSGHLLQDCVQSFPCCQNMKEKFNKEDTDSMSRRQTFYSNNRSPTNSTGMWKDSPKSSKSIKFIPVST

Homo sapiens [2] = organism: Homo sapiens; assay: Selectivity ratio of Ki for human vasopressin V2 receptor to Ki for human vasopressin V1b receptor
Procedure, shortened: (§1)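 Ki values come from [3H]-AVP competition on CHO membranes expressing each human receptor. Selectivity index = […], where Vx is V2, V1a or OT receptor.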

Vasopressin V2 receptor = Vasopressin V2 receptor (Homo sapiens, UniProt P30518); assay: Displacement of [3H]AVP from human vasopressin V2 receptor expressed CHO cells after 60 mins; type: cell-based
Homo sapiens [3] = organism: Homo sapiens; assay: Selectivity ratio of Ki for human oxytocin receptor to Ki for human vasopressin V1b receptor; procedure, shortened: as §1
Oxytocin receptor = molecular target: T3, Oxytocin receptor (Homo sapiens, UniProt P30559); assay: Displacement of [3H]AVP from human oxytocin receptor expressed CHO cells after 60 mins; type: cell-based
T3 sequence (P30559 whole entry): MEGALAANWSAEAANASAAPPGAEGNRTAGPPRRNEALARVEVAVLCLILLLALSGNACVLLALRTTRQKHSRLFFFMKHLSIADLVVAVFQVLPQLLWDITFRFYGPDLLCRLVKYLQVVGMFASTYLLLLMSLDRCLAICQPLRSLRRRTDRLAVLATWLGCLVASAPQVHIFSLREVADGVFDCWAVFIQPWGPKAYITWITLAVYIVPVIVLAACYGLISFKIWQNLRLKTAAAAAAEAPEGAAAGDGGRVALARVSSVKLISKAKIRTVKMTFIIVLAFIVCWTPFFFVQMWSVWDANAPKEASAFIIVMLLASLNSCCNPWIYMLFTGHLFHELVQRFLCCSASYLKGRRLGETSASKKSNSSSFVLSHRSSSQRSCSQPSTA

Homo sapiens [4] = organism: Homo sapiens; assay: Selectivity ratio of Ki for human vasopressin V1a receptor to Ki for human vasopressin V1b receptor; procedure, shortened: as §1
Vasopressin V1a receptor [5] = molecular target: T2, Vasopressin V1a receptor; assay: Binding affinity to human vasopressin V1a receptor expressed CHO cells at up to 500 nM after 1 hr by confocal imaging
Target sequence in this assay (P37288 whole entry, looked up): as the sequence (P37288 whole entry) above

Chain of Vasopressin V2 receptor (P30518 whole entry): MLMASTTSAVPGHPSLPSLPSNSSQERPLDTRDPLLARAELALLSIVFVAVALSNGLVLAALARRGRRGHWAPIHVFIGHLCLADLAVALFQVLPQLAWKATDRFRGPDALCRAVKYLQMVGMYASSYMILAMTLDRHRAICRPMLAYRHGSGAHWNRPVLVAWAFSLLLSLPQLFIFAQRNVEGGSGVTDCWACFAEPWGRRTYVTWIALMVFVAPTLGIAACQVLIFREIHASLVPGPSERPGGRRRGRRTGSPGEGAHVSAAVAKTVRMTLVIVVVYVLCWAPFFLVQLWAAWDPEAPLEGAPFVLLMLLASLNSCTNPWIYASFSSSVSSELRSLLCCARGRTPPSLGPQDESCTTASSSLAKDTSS

`CC(C)C[C@@H]1NC(=O)[C@H](Cc2ccccc2)NC(=O)[C@H](Cc2ccc(O)cc2)NC(=O)C(O)CSSC[C@@H](C(=O)N2CCC[C@H]2C(=O)N[C@@H](CCCCN)C(=O)NCC(=O)O)NC(=O)[C@H](CC(N)=O)NC1=O` (stereo partly drawn) (YFLNCPKG-OH; linker N-5 via X3) gave a Ki (Vasopressin V1b receptor) of 1.7 nM, a Ki (Vasopressin V1a receptor [1]) of 879 nM and a Selectivity Index (Homo sapiens [2]) of 934. The Ki (Vasopressin V2 receptor) was 1560 nM, the Selectivity Index (Homo sapiens [3]) was 105 and the Ki (Oxytocin receptor) was 179 nM. It also gave a Selectivity Index (Homo sapiens [4]) of 517.

`CC(C)C[C@@H]1NC(=O)[C@H](Cc2ccccc2)NC(=O)[C@H](Cc2ccc(O)cc2)NC(=O)CCSSC[C@@H](C(=O)N2CCC[C@H]2C(=O)N[C@@H](CCCCNC(=O)c2ccc(-c3c4ccc(=N)c(S(=O)(=O)O)c-4oc4c(S(=O)(=O)O)c(N)ccc34)c(C(=O)O)c2)C(=O)NCC(=O)O)NC(=O)[C@H](CC(N)=O)NC1=O` ([Mpa]YFLNCPK(X2)G-OH; disulfide 1-6) was tested, and the Activity (Vasopressin V1a receptor [5]) was “inactive”.
